Measurements: ChEMBL document CHEMBL3112446, “Discovery and optimization of a new class of pyruvate kinase inhibitors as potential therapeutics for the treatment of methicillin-resistant Staphylococcus aureus infections” (Bioorg Med Chem, 2014)
Converted amounts (≈) assume the structure as drawn. The source made the active and inactive calls. The calls are words filed in the database; no cut-off is given here.

Assays:
Staphylococcus aureus [1] = experiment: Antibacterial activity against Staphylococcus aureus ATCC 29213 by two fold serial dilution method; format: functional
Staphylococcus aureus [2] = experiment: Inhibition of methicillin-resistant Staphylococcus aureus pyruvate kinase at 1 uM
Staphylococcus aureus [3] = experiment: Inhibition of methicillin-resistant Staphylococcus aureus pyruvate kinase at 10 uM
Summary of the method: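 His-tagged MRSA PK. Compounds diluted in 100% DMSO. Percent inhibition reported at the highest concentration tested, 10 µM.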

[4] = molecular target: Pyruvate kinase PKM (Homo sapiens) (UniProt P14618); experiment: Inhibition human pyruvate kinase M2 at 10 uM
Chain of Pyruvate kinase PKM (Homo sapiens) (P14618 2-531 limits assumed): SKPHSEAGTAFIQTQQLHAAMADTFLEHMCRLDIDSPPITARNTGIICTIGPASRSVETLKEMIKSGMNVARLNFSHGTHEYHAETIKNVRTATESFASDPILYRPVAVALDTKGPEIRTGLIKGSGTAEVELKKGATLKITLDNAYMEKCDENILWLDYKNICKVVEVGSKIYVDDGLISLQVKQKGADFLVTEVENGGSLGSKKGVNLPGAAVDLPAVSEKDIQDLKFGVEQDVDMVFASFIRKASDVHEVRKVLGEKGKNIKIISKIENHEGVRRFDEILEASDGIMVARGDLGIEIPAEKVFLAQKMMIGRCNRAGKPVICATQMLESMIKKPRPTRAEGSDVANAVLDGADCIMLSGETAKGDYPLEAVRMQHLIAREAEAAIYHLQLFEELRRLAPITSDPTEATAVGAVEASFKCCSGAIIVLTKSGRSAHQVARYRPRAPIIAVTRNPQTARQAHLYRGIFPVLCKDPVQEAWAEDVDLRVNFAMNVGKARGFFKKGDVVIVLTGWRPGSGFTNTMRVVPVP
Summary of the method: (§1)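 His-tagged recombinant human PK isoforms were used. Compounds were diluted in 100% DMSO and tested at 10 µM, the highest concentration tested. Values are percent inhibition of enzymatic activity.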

Staphylococcus aureus [5] = experiment: Antibacterial activity against Staphylococcus aureus ATCC 29213 by two fold serial dilution method in presence of efflux inhibitor verapamil; format: functional
Summary of the method: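 S. aureus ATCC29213, 96-well twofold broth microdilution in CAMHB with verapamil 200 mg/L (sub-inhibitory) versus plain CAMHB. Incubated 18–24 h at 37 °C, OD600 read, compound-plus-medium background subtracted. MIC is the lowest concentration giving complete growth inhibition relative to compound-free wells.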

[6] = molecular target: Pyruvate kinase PKM (Homo sapiens) (UniProt P14618); experiment: Inhibition human pyruvate kinase M1 at 10 uM; summary of the method: as §1
Staphylococcus aureus [7] = experiment: Ratio of MIC90 for Staphylococcus aureus ATCC 29213 in presence of efflux inhibitor verapamil to MIC90 for Staphylococcus aureus ATCC 29213 in absence of efflux inhibitor verapamil; format: functional
Summary of the method: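 S. aureus ATCC 29213 broth microdilution in 96-well format, run in parallel in CAMHB with and without verapamil (200 mg/L, sub-inhibitory). Compounds were twofold serially diluted in DMSO and added to ~2.5 × 10^5 CFU/ml. Plates were incubated 18–24 h at 37 °C and read at OD600, with inhibitor-only wells subtracted as background. MIC is the lowest concentration giving complete growth inhibition versus compound-free wells, in duplicate or triplicate. The ratio compares the MIC with verapamil to the MIC without.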

[8] = molecular target: Pyruvate kinase PKLR (Homo sapiens) (UniProt P30613); experiment: Inhibition human pyruvate kinase R at 10 uM; summary of the method: as §1
Chain of Pyruvate kinase PKLR (Homo sapiens) (P30613 whole entry, looked up): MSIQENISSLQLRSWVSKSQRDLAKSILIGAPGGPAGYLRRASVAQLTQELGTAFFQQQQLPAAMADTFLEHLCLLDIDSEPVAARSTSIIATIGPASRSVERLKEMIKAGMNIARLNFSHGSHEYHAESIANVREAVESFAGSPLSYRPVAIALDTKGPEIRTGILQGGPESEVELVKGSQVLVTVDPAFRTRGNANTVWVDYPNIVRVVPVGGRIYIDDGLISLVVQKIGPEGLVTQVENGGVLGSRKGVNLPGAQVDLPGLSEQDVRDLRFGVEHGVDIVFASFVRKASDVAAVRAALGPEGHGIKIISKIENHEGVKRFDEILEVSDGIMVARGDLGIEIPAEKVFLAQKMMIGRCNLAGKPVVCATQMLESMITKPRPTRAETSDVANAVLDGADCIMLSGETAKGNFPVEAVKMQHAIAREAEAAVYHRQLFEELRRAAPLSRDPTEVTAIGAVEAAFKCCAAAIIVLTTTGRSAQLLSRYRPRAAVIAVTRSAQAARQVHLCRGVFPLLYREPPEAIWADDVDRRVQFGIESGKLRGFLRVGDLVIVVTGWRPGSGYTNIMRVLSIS

[9] = Inhibition of methicillin-resistant Staphylococcus aureus pyruvate kinase; settings: read-out: IC50
Summary of the method: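 His-tagged MRSA PK. Compounds diluted in 100% DMSO. IC50 calculated from a triplicate 15-point titration.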

[10] = molecular target: Pyruvate kinase PKLR (Homo sapiens) (UniProt P30613); experiment: Inhibition human pyruvate kinase L at 10 uM; summary of the method: as §1
Staphylococcus aureus [11] = experiment: Antibacterial activity against Staphylococcus aureus […]; format: functional
Staphylococcus aureus [12] = experiment: Antibacterial activity against Staphylococcus aureus MRSA252; format: functional
HEK293 [13] = experiment: Cytotoxicity against HEK293 cells assessed as cell viability at 1 ug/ml; format: cell-based; settings: human
HEK293 [14] = experiment: Cytotoxicity against HEK293 cells assessed as cell viability at 100 ug/ml; format: cell-based; settings: human
HEK293 [15] = experiment: Cytotoxicity against HEK293 cells assessed as cell viability at 10 ug/ml; format: cell-based; settings: human
Staphylococcus aureus [16] = experiment: Bacteriostatic activity against wild type Staphylococcus aureus at 1.6 uM after 8 to 24 hrs; format: functional, organism-based
Summary of the method: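 Washed overnight cultures were diluted to OD600 = 0.1 (~2.5 × 10^7 cfu/ml) in pre-warmed medium, either BHI or glucose-free TSB with 1% sodium pyruvate, ±1.6 µM compound. Grown at 37 °C with shaking at 250 rpm. Viable counts by dilution plating on glucose-free TSA with 1% pyruvate at 0, 8 and 24 h.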

Staphylococcus aureus [17] = experiment: Bacteriostatic activity against Staphylococcus aureus harboring LAC Dpyk::ErmR mutant in TSB-G+P medium at 1.6 uM after 8 to 24 hrs; format: functional, organism-based
Summary of the method: (§2)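 S. aureus LAC pyk::ErmR (pyk replaced by an ErmR cassette) and WT overnight cultures were washed twice in PBS and diluted to OD600 0.1 (~2.5 × 10^7 cfu/ml). Media were pre-warmed (37 °C) BHI or TSB without glucose plus 1% sodium pyruvate (TSB-G+P), ±1.6 µM inhibitor. Cultures grew at 37 °C, 250 rpm. Viable counts were taken by dilution plating on glucose-free TSA plus 1% pyruvate at 0, 8 and 24 h.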

Staphylococcus aureus [18] = experiment: Bacteriostatic activity against Staphylococcus aureus harboring LAC Dpyk::ErmR mutant in Brain-Heart infusion broth medium at 1.6 uM after 8 to 24 hrs; format: functional, organism-based; summary of the method: as §2
Staphylococcus aureus [19] = experiment: Antibacterial activity against methicillin-resistant Staphylococcus aureus MW2 by two fold serial dilution method; format: functional
Staphylococcus aureus [20] = experiment: Bactericidal activity against Staphylococcus aureus harboring LAC Dpyk::ErmR mutant at 1.6 uM after 8 to 24 hrs; format: functional, organism-based; summary of the method: as §2

SMILES | MIC>98 (Staphylococcus aureus [1]) [µg/mL] | inhibition (Staphylococcus aureus [3]) [%] | inhibition [4] [%] | inhibition [6] [%] | inhibition [8] [%] | IC50 [9] [nM] | inhibition [10] [%] | Cell viability (HEK293 [13]) [%] | Cell viability (HEK293 [14]) [%] | Cell viability (HEK293 [15]) [%] | also measured
Brc1ccc2[nH]c(-c3cc4ccccc4s3)cc2c1 | >64 | – | – | – | – | – | – | – | – | – | inhibition (Staphylococcus aureus [2]): 42%
Brc1cc2cc(-c3cc4cc(Br)c(Br)cc4[nH]3)[nH]c2cc1Br | – | 97.6 | 2.3 | 11.1 | 20.7 | 2 | 8.2 | – | – | – | MIC (Staphylococcus aureus [5]): 16 µg/mL; Ratio (Staphylococcus aureus [7]): 4
O=C1NC[C@@H](c2c[nH]c3cc(Br)ccc23)N[C@H]1c1c[nH]c2cc(Br)ccc12 (relative stereo) [CIS-3,4-DIHYDROHAMACANTHIN B] | – | – | – | – | – | 16 | – | – | – | – | MIC (Staphylococcus aureus [11]): 12.5 µg/mL (≈ 25.6 µM); MIC (Staphylococcus aureus [12]): 12.5 µg/mL (≈ 25.6 µM)
Brc1ccc2cc(-c3ccc(-c4cc5ccc(Br)cc5[nH]4)cc3)[nH]c2c1 | >64 | – | – | – | – | – | – | – | – | – | inhibition (Staphylococcus aureus [2]): 54%
Brc1ccc2cc(CCc3cc4ccc(Br)cc4[nH]3)[nH]c2c1 | >64 | 93.4 | 1.3 | 9.9 | 24.1 | 6.5 | 9.7 | 104 | 85 | 92 | –
Brc1ccc2cc(/C=C/c3cc4ccccc4[nH]3)[nH]c2c1 | >64 | 93.4 | -0.9 | 16.1 | 23.8 | 4.5 | 12.9 | 107 | 115 | 114 | –
Brc1ccc2cc(-c3ccc(-c4cc5ccc(Br)cc5[nH]4)s3)[nH]c2c1 | >64 | – | – | – | – | – | – | – | – | – | inhibition (Staphylococcus aureus [2]): 28%
Brc1ccc2cc(-c3cc4ccc(Br)cc4[nH]3)[nH]c2c1 | – | 84.9 | 0.1 | 10.3 | 18.3 | 7 | 7.9 | 103 | 118 | 106 | MIC (Staphylococcus aureus [5]): 0.5 µg/mL; Ratio (Staphylococcus aureus [7]): 32
COc1ccc2[nH]c(-c3cc4ccc(Br)cc4[nH]3)cc2c1 | >64 | – | – | – | – | 2.5 | – | 107 | 72 | 88 | –
Clc1ccc2[nH]c(-c3cc4ccc(Br)cc4[nH]3)cc2c1 | – | – | – | – | – | 2 | – | – | – | – | MIC (Staphylococcus aureus [5]): 0.5 µg/mL; Activity (Staphylococcus aureus [16]): Active; Activity (Staphylococcus aureus [17]): inactive; Activity (Staphylococcus aureus [18]): Active; MIC (Staphylococcus aureus [19]): 0.5 µg/mL (≈ 1.45 µM); Activity (Staphylococcus aureus [20]): inactive
Brc1ccc2[nH]c(C#Cc3cc4ccc(Br)cc4[nH]3)cc2c1 | 16 (≈ 38.6 µM) | 86.3 | 8.7 | 19.5 | 27.8 | 4.7 | 14 | – | – | – | –
Brc1ccc2cc(-c3cc4cc(Br)c(Br)cc4[nH]3)[nH]c2c1 | 0.5 (≈ 1.07 µM) | 94.1 | 15.8 | 8.6 | 33.4 | 1.5 | 23.7 | 102 | 63 | 71 | –
Brc1ccc2[nH]c(-c3cc4ccc(Br)cc4[nH]3)cc2c1 | – | 97.8 | 8.7 | 6.9 | 13.6 | 2.2 | 6.1 | – | – | – | MIC (Staphylococcus aureus [19]): 0.5 µg/mL (≈ 1.28 µM)
Brc1ccc2cc(-c3cc4ccccc4o3)[nH]c2c1 | >64 | 95.9 | 0.4 | 5.3 | -5.5 | 108 | -6 | – | – | – | –
CN1CCN(CCn2c(-c3cc4ccc(Br)cc4[nH]3)cc3cc(Br)ccc32)CC1 | 4 (≈ 7.75 µM) | 100 | 1.7 | 3.2 | 26.1 | 2 | 16.8 | – | – | – | –
COc1cc(-c2cc3ccccc3[nH]2)ccc1-c1cc2ccc(Br)cc2[nH]1 | >64 | 62.2 | 14.6 | 7.3 | 13.5 | 2.1 | 4.3 | – | – | – | –
Fc1ccc2[nH]c(-c3cc4ccc(Br)cc4[nH]3)cc2c1 | – | – | – | – | – | 2.8 | – | – | – | – | MIC (Staphylococcus aureus [19]): 0.5 µg/mL (≈ 1.52 µM)
COCn1c(-c2cc3ccc(Br)cc3[nH]2)cc2cc(Br)ccc21 | >64 | – | – | – | – | 1.9 | – | 123 | 73 | 102 | –
